This passage reports K ass and PT results from ChEMBL document CHEMBL1133191, “Non-amidine-containing 1,2-dibenzamidobenzene inhibitors of human factor Xa with potent anticoagulant and antithrombotic activity” (J Med Chem, 2000).

The target of assay [1] is Coagulation factor X (Homo sapiens) (UniProt P00742). In words: Binding affinity for human Coagulation factor X. An outline of the steps:
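Apparent association constant with human factor Xa, determined by the method the paper cites. Each value is the mean of at least three separate experiments, with standard deviation under 20%.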

Another assay is filed under the species Homo sapiens. In words: Prothrombin time activity, concentration required to double the time of clot formation in the prothrombin time assay. Format: functional. Put shortly:
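Prothrombin time clotting assay run as described in a cited reference. The value is the compound concentration (μM) that doubles the time to clot formation. It is the mean of at least three separate experiments, with standard deviation under 20%.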

For assay [2], the target named is Vitamin K-dependent protein C (Homo sapiens) (UniProt P04070). In words: Measured for apparent association constant (binding affinity) for activated protein C.
The target in assay [3] is Coagulation factor XI (Homo sapiens) (UniProt P03951). In words: Measured for apparent association constant (binding affinity) for Coagulation factor XI.
Assay [4] can be described thus: Measured for apparent association constant (binding affinity) for Factor IIa.
The target of assay [5] is T1, Serine protease 1 (Bos taurus) (UniProt P00760).
T1 sequence (whole entry): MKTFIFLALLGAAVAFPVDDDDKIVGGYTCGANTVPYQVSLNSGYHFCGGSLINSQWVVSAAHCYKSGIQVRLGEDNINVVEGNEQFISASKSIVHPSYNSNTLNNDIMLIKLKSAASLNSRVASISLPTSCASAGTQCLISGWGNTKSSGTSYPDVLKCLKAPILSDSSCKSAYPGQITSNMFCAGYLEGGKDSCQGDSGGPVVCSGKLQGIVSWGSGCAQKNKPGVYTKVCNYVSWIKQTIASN
In words: Measured for apparent association constant (binding affinity) for trypsin (bovine).

In assay [6] the target is T2, Coagulation factor XII (Homo sapiens) (UniProt P00748).
T2 sequence (whole entry): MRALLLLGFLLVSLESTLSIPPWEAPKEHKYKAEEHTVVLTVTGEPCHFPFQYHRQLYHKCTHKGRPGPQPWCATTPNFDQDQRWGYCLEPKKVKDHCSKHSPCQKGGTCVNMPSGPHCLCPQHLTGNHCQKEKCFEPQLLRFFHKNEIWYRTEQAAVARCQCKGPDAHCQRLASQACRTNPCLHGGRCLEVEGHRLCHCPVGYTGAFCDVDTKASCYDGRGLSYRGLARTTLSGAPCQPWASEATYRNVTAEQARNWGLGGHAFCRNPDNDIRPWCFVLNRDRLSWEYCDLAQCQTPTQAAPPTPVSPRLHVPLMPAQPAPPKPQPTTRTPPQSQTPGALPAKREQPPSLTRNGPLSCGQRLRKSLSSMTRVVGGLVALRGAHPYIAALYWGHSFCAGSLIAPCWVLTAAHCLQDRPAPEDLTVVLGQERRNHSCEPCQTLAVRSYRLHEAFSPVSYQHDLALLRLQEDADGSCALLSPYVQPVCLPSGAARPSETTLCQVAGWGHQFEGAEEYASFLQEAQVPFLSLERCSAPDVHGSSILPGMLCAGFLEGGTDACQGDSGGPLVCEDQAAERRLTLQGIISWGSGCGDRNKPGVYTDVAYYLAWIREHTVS
In words: Measured for apparent association constant (binding affinity) for Coagulation factor XII.

The target of assay [7] is Tissue-type plasminogen activator (Homo sapiens) (UniProt P00750). In words: Measured for apparent association constant (binding affinity) for Tissue type plasminogen activator.
The target in assay [8] is Plasminogen (Homo sapiens) (UniProt P00747). In words: Measured for apparent association constant (binding affinity) for plasmin.
Assay [9] addresses Urokinase-type plasminogen activator (Homo sapiens) (UniProt P00749). In words: Measured for apparent association constant (binding affinity) for Urokinase-type plasminogen activator.
The target in assay [10] is Prothrombin (Homo sapiens) (UniProt P00734). In words: Measured for apparent association constant (binding affinity) for Coagulation factor II.

Some results are limits rather than exact numbers.

Sequence of Coagulation factor X (Homo sapiens) (P00742 41-179 limits assumed): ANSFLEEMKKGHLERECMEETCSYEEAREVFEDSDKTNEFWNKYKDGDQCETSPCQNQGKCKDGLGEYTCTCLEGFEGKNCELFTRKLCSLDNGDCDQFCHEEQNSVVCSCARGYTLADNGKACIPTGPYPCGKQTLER
Sequence of Coagulation factor X (Homo sapiens) (P00742 235-488 limits assumed): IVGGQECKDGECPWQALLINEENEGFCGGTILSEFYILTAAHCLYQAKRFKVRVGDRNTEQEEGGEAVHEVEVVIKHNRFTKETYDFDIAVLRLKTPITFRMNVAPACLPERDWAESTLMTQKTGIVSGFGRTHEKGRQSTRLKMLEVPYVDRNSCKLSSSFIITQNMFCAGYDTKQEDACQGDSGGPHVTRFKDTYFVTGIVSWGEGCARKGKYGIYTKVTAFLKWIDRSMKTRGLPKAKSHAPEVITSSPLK
Sequence of Coagulation factor XI (Homo sapiens) (P03951 19-387 limits assumed): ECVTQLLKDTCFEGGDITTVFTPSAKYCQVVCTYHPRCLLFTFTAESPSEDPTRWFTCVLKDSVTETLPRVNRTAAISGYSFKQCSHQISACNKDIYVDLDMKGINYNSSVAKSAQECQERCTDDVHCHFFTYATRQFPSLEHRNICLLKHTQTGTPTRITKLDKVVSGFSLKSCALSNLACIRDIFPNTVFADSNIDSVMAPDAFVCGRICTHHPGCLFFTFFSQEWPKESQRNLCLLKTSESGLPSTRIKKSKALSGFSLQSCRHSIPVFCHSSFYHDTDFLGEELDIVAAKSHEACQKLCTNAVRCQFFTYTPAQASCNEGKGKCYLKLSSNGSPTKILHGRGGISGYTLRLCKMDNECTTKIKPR
Sequence of Coagulation factor XI (Homo sapiens) (P03951 388-625 limits assumed): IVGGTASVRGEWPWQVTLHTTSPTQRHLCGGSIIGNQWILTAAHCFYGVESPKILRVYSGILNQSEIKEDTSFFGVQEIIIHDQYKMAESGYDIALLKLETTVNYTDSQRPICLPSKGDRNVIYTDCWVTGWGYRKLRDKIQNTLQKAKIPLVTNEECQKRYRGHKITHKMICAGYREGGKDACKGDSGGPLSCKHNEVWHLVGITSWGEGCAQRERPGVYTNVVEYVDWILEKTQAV
Sequence of Plasminogen (Homo sapiens) (P00747 whole entry, looked up): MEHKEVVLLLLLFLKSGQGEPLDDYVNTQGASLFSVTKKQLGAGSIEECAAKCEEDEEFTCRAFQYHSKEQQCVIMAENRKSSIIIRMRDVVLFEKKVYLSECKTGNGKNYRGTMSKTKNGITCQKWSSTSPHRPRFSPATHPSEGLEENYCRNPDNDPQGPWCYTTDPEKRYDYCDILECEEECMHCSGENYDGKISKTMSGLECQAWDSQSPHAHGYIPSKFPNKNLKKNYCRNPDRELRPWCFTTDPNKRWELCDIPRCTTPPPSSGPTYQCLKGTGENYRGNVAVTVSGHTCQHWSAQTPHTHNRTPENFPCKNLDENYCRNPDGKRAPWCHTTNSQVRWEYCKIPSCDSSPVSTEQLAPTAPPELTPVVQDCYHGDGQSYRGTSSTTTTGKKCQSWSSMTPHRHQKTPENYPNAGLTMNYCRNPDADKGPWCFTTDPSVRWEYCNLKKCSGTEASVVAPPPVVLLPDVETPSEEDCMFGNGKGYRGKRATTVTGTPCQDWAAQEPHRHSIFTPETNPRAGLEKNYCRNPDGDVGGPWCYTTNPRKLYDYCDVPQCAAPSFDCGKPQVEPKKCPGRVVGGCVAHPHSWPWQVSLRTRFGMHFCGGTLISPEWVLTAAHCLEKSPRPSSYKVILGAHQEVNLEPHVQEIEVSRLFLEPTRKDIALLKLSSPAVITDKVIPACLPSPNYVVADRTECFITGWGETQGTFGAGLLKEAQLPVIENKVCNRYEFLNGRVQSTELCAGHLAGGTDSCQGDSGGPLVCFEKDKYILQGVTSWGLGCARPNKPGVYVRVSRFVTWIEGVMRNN
Sequence of Vitamin K-dependent protein C (Homo sapiens) (P04070 43-197 limits assumed): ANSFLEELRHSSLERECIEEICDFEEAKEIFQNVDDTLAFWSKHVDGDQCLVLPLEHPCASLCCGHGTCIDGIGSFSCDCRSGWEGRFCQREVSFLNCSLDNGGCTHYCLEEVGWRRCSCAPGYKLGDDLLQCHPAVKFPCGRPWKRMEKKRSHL
Sequence of Vitamin K-dependent protein C (Homo sapiens) (P04070 212-461 limits assumed): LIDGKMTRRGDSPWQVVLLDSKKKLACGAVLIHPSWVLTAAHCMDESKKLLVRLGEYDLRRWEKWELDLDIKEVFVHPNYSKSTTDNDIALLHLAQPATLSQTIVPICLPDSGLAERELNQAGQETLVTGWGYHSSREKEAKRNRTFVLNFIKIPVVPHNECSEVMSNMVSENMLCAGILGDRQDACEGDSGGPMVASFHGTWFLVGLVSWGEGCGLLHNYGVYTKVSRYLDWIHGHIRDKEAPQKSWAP
Sequence of Tissue-type plasminogen activator (Homo sapiens) (P00750 36-562 limits assumed): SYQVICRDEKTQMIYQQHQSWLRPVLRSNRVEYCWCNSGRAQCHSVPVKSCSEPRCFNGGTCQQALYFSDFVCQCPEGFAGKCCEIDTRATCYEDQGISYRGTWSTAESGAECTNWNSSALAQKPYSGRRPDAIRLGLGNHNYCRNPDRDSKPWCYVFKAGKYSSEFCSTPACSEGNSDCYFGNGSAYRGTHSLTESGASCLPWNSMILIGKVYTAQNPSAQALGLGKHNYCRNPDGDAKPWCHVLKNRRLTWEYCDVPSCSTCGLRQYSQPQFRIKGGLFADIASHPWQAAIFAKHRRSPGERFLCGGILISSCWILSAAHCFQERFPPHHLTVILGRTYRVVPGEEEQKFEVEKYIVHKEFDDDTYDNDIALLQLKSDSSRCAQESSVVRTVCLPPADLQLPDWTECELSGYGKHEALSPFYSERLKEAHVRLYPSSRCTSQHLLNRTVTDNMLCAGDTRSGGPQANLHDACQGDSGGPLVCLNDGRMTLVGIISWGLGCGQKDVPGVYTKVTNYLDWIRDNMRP

With `COc1ccc(C(=O)Nc2ccc(O)cc2NC(=O)c2ccc(C(C)(C)C)cc2)cc1`, in assay [1], the K ass was 6.6e+06 l M-1. In addition, the PT in the assay listed under Homo sapiens was greater than 50 µM.

Turning to `COc1ccc(C(=O)Nc2ccccc2NC(=O)NCC2CCN(c3ccncc3)CC2)cc1`, the K ass was < 10000 l M-1 in assay [2]; < 10000 l M-1 in [3]; 6.2e+07 l M-1 in assay [1]; < 10000 l M-1 in [4]; < 10000 l M-1 in [5]; < 10000 l M-1 in [6]. Also, the K ass in [7], in assay [8] and in assay [9] was < 10000 l M-1 throughout. This compound also displayed a PT in the assay listed under Homo sapiens of 0.96 µM.

Turning to `COc1ccc(C(=O)Nc2ccccc2NC(=O)OCC2CCN(c3ccncc3)CC2)cc1`, the K ass in [1] was 2e+07 l M-1. Moreover, the PT in the assay listed under Homo sapiens turned out to be 1.9 µM.

Turning to `O=C(NCC1CCN(c2ccncc2)CC1)Nc1ccccc1NC(=O)c1ccc(Cl)cc1`, the K ass was < 10000 l M-1 in assay [2]; < 10000 l M-1 in assay [3]; 1e+08 l M-1 in [1]; < 10000 l M-1 in assay [5]; 60000 l M-1 in assay [10]; < 10000 l M-1 in [6]. For the same compound, the values for the K ass in [8] and in [9] were 90000 l M-1 and < 10000 l M-1, respectively. In the assay filed under Homo sapiens, the PT is 0.58 µM.

Consider `COc1ccc(C(=O)Nc2ccccc2NC(=O)c2ccc(-c3ccncc3)cc2)cc1`, for which, in assay [1], the K ass is 9.2e+06 l M-1. The compound further displayed a PT in the assay listed under Homo sapiens of 9.5 µM.

Regarding `CC(C)(C)c1ccc(C(=O)Nc2cc(C(=O)O)ccc2NC(=O)c2cccc(C(=N)N)c2)cc1`, the K ass in [1] was 4.7e+08 l M-1. This compound gave a PT in the assay filed under Homo sapiens of 0.83 µM.

As for `O=C(NCC1CCN(c2ccncc2)CC1)Nc1ccccc1NC(=O)c1ccccc1`, the K ass in assay [1] is 5.9e+06 l M-1. In addition, the PT in the assay listed under Homo sapiens is 6.2 µM.

Turning to `COc1ccc(C(=O)Nc2ccccc2NC(=O)C2CCN(c3ccncc3)CC2)cc1`, the K ass in [1] was 2.3e+06 l M-1. In the assay filed under Homo sapiens, this compound showed a PT of 9.7 µM.

As to `CC(C)(C)c1ccc(C(=O)Nc2ccccc2NC(=O)NCC2CCN(c3ccncc3)CC2)cc1`, in [1], the K ass is 40000 l M-1.

For the compound `COc1ccc(C(=O)Nc2ccccc2NC(=O)OC2CCN(c3ccncc3)CC2)cc1`, the K ass in assay [1] was 1.7e+07 l M-1. In the assay filed under Homo sapiens, this compound showed a PT of 2.6 µM.

As to `COc1ccc(C(=O)Nc2ccccc2NC(=O)NC2CCN(c3ccncc3)CC2)cc1`, the K ass in [1] was 1.2e+07 l M-1. This compound also had a PT in the assay listed under Homo sapiens of 2.4 µM.

Take `CCOc1ccc(C(=O)Nc2ccccc2NC(=O)NCC2CCN(c3ccncc3)CC2)cc1`: in assay [1], the K ass is 1.5e+07 l M-1. Moreover, the PT in the assay filed under Homo sapiens stood at 2.6 µM.

`COc1ccc(C(=O)Nc2ccccc2NC(=O)OCCC2CCN(c3ccncc3)CC2)cc1`: the K ass in assay [1] is 2.5e+06 l M-1. In addition, the PT in the assay filed under Homo sapiens is greater than 15 µM.
